# Diaphorase inh = inhibits diaphorase or chemically oxidizes, flagging diaphorase assay artifacts; diaphorase resazurin-to-resorufin fluorescence, NADH, 16 min; bacterial (C. kluyveri) enzyme, not human; inhibition, % at 20 µM; hit rate 0.69% among 190,000;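 active = primary screen inhibition at 20 µM above a set limit, cut at about 50% in these data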;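 also: plate controls were DMSO with full reaction for no effect and wells lacking NADH for full effect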
#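 Assay system – diaphorase enzyme from Clostridium kluyveri · Amount – diaphorase 0.14 U/mL (working solution) · Times – reaction incubation of 16 min at room temperature · Controls – No-NADH positive control and DMSO neutral control · Signal – resorufin fluorescence 544/590 nm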
# HKDC1 inhibitor = inhibitors of human hexokinase HKDC1. recombinant HKDC1, G6PDH/diaphorase resazurin coupled fluorescence. inhibition, % at 20 µM. hit rate 0.16% among 340,000;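 active = inhibition above about 35% when tested at 20 µM, limit read from the data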;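 also: plate controls were DMSO wells with enzyme for no effect and DMSO wells lacking enzyme for full effect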
# Target sequence (Q2TB90 whole entry, looked up): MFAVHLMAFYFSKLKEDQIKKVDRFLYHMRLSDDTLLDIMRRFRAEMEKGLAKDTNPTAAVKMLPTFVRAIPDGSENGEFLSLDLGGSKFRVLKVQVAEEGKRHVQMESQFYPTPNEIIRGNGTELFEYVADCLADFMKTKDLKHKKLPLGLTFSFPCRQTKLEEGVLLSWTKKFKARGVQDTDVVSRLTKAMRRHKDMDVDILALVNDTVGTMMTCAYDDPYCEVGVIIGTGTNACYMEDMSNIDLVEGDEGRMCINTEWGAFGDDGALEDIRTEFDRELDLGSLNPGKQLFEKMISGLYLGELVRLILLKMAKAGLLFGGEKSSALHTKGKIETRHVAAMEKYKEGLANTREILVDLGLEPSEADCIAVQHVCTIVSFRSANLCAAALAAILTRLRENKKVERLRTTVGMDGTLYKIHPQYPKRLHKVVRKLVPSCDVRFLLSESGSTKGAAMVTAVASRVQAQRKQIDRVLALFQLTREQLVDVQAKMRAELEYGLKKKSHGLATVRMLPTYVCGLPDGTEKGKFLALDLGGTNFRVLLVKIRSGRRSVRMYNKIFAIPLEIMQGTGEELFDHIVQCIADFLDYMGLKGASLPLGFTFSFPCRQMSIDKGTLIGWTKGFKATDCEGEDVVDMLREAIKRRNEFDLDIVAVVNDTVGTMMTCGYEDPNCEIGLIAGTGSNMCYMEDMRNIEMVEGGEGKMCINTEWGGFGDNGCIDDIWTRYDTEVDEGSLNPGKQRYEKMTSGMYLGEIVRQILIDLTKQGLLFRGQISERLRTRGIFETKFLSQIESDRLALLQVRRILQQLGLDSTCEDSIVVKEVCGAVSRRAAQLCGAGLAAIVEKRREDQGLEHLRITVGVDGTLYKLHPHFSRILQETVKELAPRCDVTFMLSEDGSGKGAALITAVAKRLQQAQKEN
#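 Test system: recombinant HKDC1 (HK5) hexokinase enzyme, produced in-house; Amount: enzyme 5 µg/mL final; Buffer or medium: Tris pH 8.0 buffer with MgCl2, Tween-20, BSA, BME; Reagent: glucose and ATP substrates; Doses: 20 µM test compound, 1% DMSO; Incubation: 90 min reaction incubation at room temperature, dark; Detection: resorufin fluorescence at 613 nm.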
# Tb hexokinase = T. brucei hexokinase 1 inhibition | recombinant TbHK1, G6PDH-coupled NADH A340 | hit rate 0.11% among 220,000 | inhibition, % at 10 µM;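 active = inhibition of 50% or more in the single-dose primary screen; inactive = inhibition below 50%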
# PfGluPho inh = PfG6PD (Plasmodium falciparum) enzyme inhibition. inhibition, % at 20 µM. AID 504690. PfGluPho enzyme, NADPH resazurin-diaphorase fluorescence. hit rate 0.78% among 350,000;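 active = inhibition reaching at least a set limit at 20 µM in the primary screen, cut at about 59% in these data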;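 also: 0% = DMSO wells with substrate and 100% = DMSO wells lacking glucose-6-phosphate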
# G6PDH counter = counter-screen for G6PDH assay hits: L. mesenteroides G6PDH inhibition | Purified L. mesenteroides G6PDH, diaphorase/resazurin coupled fluorescence, 45 min | inhibition, % at 5 µM | hit rate 0.12% among 200,000 | AID 1020; in the data active = inhibition above about 50%
# PfG6PD confirm = confirmation of Plasmodium falciparum G6PD inhibitors | hit rate 34% among 2,400 | shares compounds with PfGluPho inh | inhibition, % at 20 µM | AID 504753 | recombinant PfGluPho, NADPH-diaphorase-resazurin fluorescence;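 active = inhibition of at least 50% at 20 µM in any single replicate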;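 also: 0% = DMSO with substrate and 100% = DMSO lacking glucose-6-phosphate substrate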
# Diaphorase 10uM = counter-screen for P. falciparum G6PD inhibitors: diaphorase inhibitors, oxidizers. shares compounds with PfGluPho inh. diaphorase-coupled resazurin reduction, fluorescence, NADPH 10 uM. inhibition, % at 20 µM. hit rate 39% among 820. AID 504862;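 active = average inhibition reaching 50% or more with the compound at 20 µM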;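 also: resorufin red fluorescence formed as diaphorase reduces resazurin using NADPH; 0% = DMSO with enzyme and 100% = DMSO without enzyme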
# Diaph ctr 30uM = counter-screen for P. falciparum G6PD inhibitors: diaphorase inhibitors, oxidizers; shares compounds with PfGluPho inh; Diaphorase/resazurin coupled assay, resorufin fluorescence, 30 uM NADPH; inhibition, % at 20 µM; hit rate 29% among 820; AID 504863;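 active = inhibition averaging 50% or more, tested at 20 µM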;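 also: 0% = DMSO with enzyme and 100% = DMSO wells lacking diaphorase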
# * marks the source's active call; other numbers are inactive results; x = no result given. Hits are enriched below; roughly 1.3% of the tested compounds scored in any of these assays.
SMILES,Diaphorase inh,HKDC1 inhibitor,Tb hexokinase,PfGluPho inh,G6PDH counter,PfG6PD confirm,others
CCOc1ccc(-c2c(=O)n(O)c3ccccc3[n+]2[O-])cc1,x,5,x,61*,x,17,
COc1cc2c(cc1OC)C(Cc1ccccc1[N+](=O)[O-])=NCC2,x,14,x,45,x,-25,
C=CCn1c2ccccc2c(=O)c2cc(C#CC[C@@H](C)O)ccc21,x,10,x,67*,x,41,
COc1cc(NCCCn2cnc3c(OCc4ccccc4)ncnc32)cc(OC)c1OC,x,4,x,80*,x,67*,Diaphorase 10uM=-14;Diaph ctr 30uM=-23
NC(N)=N/N=C/c1ccccc1,9,11,-1,-14,-1,x,
CCC(=O)OCOc1ccc(/C=C2/CCC(CN(C)C)C2=O)cc1 (centres undefined),x,2,x,84*,x,56*,Diaphorase 10uM=-33;Diaph ctr 30uM=-23
CCc1ccc(C(=O)/C=C/c2cnn(C)c2C)s1,7,-3,-46,59*,-2,39,
COc1ccc(NS(=O)(=O)c2ccc(N3CCCC3)c(NC(=S)Nc3cccc(C)c3C)c2)cc1,21,-12,27,80*,0,53*,Diaphorase 10uM=-29;Diaph ctr 30uM=-12
O=C(Nc1nnc(S(=O)(=O)N2CCOCC2)s1)c1ccccc1Br,x,-2,x,14,x,x,
CC(=O)Nc1ccc2c(=O)n(-c3ccccc3)sc2c1,x,x,x,127*,x,105*,Diaphorase 10uM=-16;Diaph ctr 30uM=1
Cc1ccc(N2CCN(S(=O)(=O)c3ccc(C)cc3)CC2)cc1,x,-3,x,-7,x,x,
CCOc1ccc(C(=O)/C=C/c2cn(CN3CCN(C)CC3)c3ccccc23)cc1,17,2,-9,62*,-5,-21,
COn1c(-c2ccc(Cl)cc2)nc2ccc(Cl)cc21,10,0,0,66*,-1,8,
O=C1C(c2cc(=O)c3ccccc3[nH]2)=C(O)c2ccccc21,41,16,-1,83*,12,65*,Diaphorase 10uM=50*;Diaph ctr 30uM=45
C/C(Cn1nnc([N+](=O)[O-])n1)=N\NC(=O)c1ccc(Cl)c(Cl)c1,6,9,2,83*,10,77*,Diaphorase 10uM=45;Diaph ctr 30uM=34
S=c1[nH]nc(-c2ccc3ccccc3n2)n1-c1ccc(Cl)cc1,15,7,-7,36,-5,x,
COc1cc(/C=N/n2cc(-c3ccccc3)[nH]c2=S)cc(OC)c1O,x,24,-33,61*,x,52*,Diaphorase 10uM=-35;Diaph ctr 30uM=-31
Cc1ccc(/C=C/C(=O)N2CCc3ccccc32)o1,21,2,-28,85*,0,10,
CCCN(CCC)c1nc2ccccc2nc1C(C#N)C(=O)OC(C)COC (centres undefined),x,2,-14,22,x,x,
Clc1ccc(-c2nc3ccc(Br)cn3c2Cc2ccccc2)cc1,x,x,x,88*,x,-4,
Cc1ccc(NC(=O)CN2CCN(Cc3ccccc3)CC2)cc1,x,-3,x,7,x,x,
CCOC(=O)C1=C(C)N=C2c3ccccc3C(=O)C2C1c1ccc(Cl)cc1 (centres undefined),11,13,-6,12,3,x,
O=C(N[C@H](Cc1ccc(Cl)cc1)C(=O)O)OCC1c2ccccc2-c2ccccc21,x,7,x,-28,x,x,
Cc1ccn2c(Cc3ccccc3)c(-c3ccccc3)nc2c1,x,x,x,12,x,x,
NC(=S)N/N=C/c1c[nH]c2ccc(OCc3ccccc3)cc12,x,6,x,60*,x,27,
SMILES,Diaphorase inh,HKDC1 inhibitor,Tb hexokinase,PfGluPho inh,G6PDH counter,PfG6PD confirm,others
Cc1cccc(/C=N\NC(=O)c2sccc2-n2cccc2)c1,2,-2,-1,71*,-2,42,
O=C(OCC(=O)N1CCc2ccccc2C1)c1ccc(F)cc1Cl,x,-4,x,-13,x,x,
CC1(OC(=O)C2CCCC2)C(=O)C=C2C=C(c3ccsc3)N(CCc3ccccn3)C=C2C1=O (centres undefined),x,24,-47,70*,x,39,
OCc1ccccc1N=c1ssnc1Cl,16,x,8,x,3,x,
O=C(CC1C[C@H](C(=O)N2CCCCC2)[C@@]2(CCc3ccccc3)c3[nH]c4ccccc4c3CCN2C1=O)NCCCn1ccnc1 (some centres undefined),x,0,x,1,x,x,
CC(C)NC(=S)NNc1nc2ccccc2s1,22,-4,3,74*,3,22,
O=C(Nc1ccccc1)C1=C[C@H](c2ccccc2)C[C@H](OCCCCO)O1,x,-4,x,-6,x,x,
COc1ccc(Nc2cc(C)c3c(O)cccc3n2)cc1,x,8,-17,120*,x,56*,Diaphorase 10uM=19;Diaph ctr 30uM=43
Cc1cc(C(=O)N/N=C/c2cccc([N+](=O)[O-])c2)c(C)n1-c1ccccc1,19,-2,-5,60*,-7,28,
O=C(NCCCN=C1NS(=O)(=O)c2ccccc21)c1ccc(S(=O)(=O)N2CCCCC2)cc1,8,-5,6,-6,-1,x,
Cc1cc(NC(=O)CSc2nnc(C)n2-c2ccccc2)no1,18,-2,-3,-17,4,x,
CCN(C(=O)c1c([N+](=O)[O-])cnn1C)c1ccccc1,x,x,x,-14,x,x,
CC(C)CCn1c(N2CCCC2)nc2c1c(=O)n(C)c(=O)n2C,x,-4,x,-2,x,x,
Cc1c(O)c2ccccc2n(-c2ccccc2)c1=O,x,4,x,11,x,x,
CCOc1ccc(S(=O)(=O)NCc2ccccc2Cl)cc1C(N)=O,-22,1,7,75*,9,32,
NC(=N\N=Cc1ccccc1)/C(N)=N/N=Cc1ccccc1,x,-6,x,3,x,x,
CCn1nnnc1SCC(=O)NCc1ccco1,6,-3,7,-10,2,x,
COc1ccccc1Nc1nnc(SCc2cc(=O)n3ccsc3n2)s1,16,10,-11,67*,-9,40,
Cc1c(N=C2C=C(Br)C(=O)C(Br)=C2)c(=O)n(-c2ccccc2)n1C,69*,21,2,98*,7,103*,Diaphorase 10uM=38;Diaph ctr 30uM=11
C/C(=N\Nc1nc2ccccc2[nH]1)c1ccc(Cl)s1,7,-12,-18,77*,-19,15,
Cc1[nH]c2ccccc2c1/C=N/NC(=O)c1cccc(S(=O)(=O)Nc2ccccc2Cl)c1,20,3,-17,83*,-21,68*,Diaphorase 10uM=65*;Diaph ctr 30uM=48
CC(C)COP(=O)(c1ccc(N(C)C)cc1)C(O)c1ccc(N(C)C)cc1 (centres undefined),x,-6,x,5,x,x,
Cc1ccc(-c2nc3ccc([N+](=O)[O-])cc3[nH]2)cc1,9,0,-19,99*,-6,38,

# Compound activity as filed in PubChem.
